Results reported in ChEMBL document CHEMBL1135162, “Synthesis and evaluation of N-substituted 1,4-oxazepanyl Sordaricins as selective fungal EF-2 inhibitors” (2002).
Values after ≈ are worked out from the molar mass of the structure shown.

Experiments:
Assay type in all cases: functional
[1] = test system: Nakaseomyces glabratus; assay: Tested for in vitro antifungal activity against Candida glabrata ATCC 90030
Summary of the method: (§1)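 Microplate growth assay in RPMI1640 medium buffered at pH 7.0, incubated at 35 °C. MIC is the lowest test-compound concentration that inhibits fungal growth by 80%.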

[2] = test system: Candida albicans; assay: Tested for in vitro antifungal activity against Candida albicans ATCC 24433; summary of the method: as §1
[3] = test system: Candida albicans; assay: Tested for in vitro antifungal activity against Candida albicans SANK51486; summary of the method: as §1
[4] = test system: Candida albicans; assay: Tested for in vitro antifungal activity against Candida albicans SANK51486 in the presence of horse serum (20%)
Summary of the method: (§2)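 RPMI1640 medium buffered at pH 7.0, with 20% horse serum added for the incubation. Microplates incubated at 35 °C. MIC is the lowest concentration giving 80% inhibition of fungal growth.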

[5] = test system: Candida albicans; assay: Tested for in vitro antifungal activity against Candida albicans ATCC 64550; summary of the method: as §1
[6] = test system: Candida tropicalis; assay: Tested for in vitro antifungal activity against Candida tropicalis ATCC750; summary of the method: as §1
[7] = test system: Candida parapsilosis; assay: Tested for in vitro antifungal activity against Candida parapsilosis ATCC 90018; details: Lodderomyces parapsilosis; summary of the method: as §1
[8] = test system: Candida albicans; assay: Tested for in vitro antifungal activity against Candida albicans ATCC 24433 in the presence of horse serum (20%); summary of the method: as §2
[9] = test system: Cryptococcus neoformans; assay: Tested for in vitro antifungal activity against Cryptococcus neoformans TIMM1855
Summary of the method: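 Yeast grown in microplates in yeast nitrogen base buffered at pH 7.0, incubated at 35 °C. MIC is the lowest concentration inhibiting growth by 80%.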

[10] = test system: Aspergillus fumigatus; assay: Tested for in vitro antifungal activity against Aspergillus fumigatus ATCC 26430
Summary of the method: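 Mould grown in microplates in RPMI1640 buffered at pH 7.0, incubated at 30 °C. MIC is the lowest test-compound concentration that inhibits growth by 80%.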

[11] = test system: Candida albicans; assay: Tested for in vitro antifungal activity against Candida albicans TIMM3164; summary of the method: as §1

Work on `C=C(C)CN1C[C@H](OCC23C[C@@H]4[C@H](C)CC[C@H]4C4(C=O)CC2C=C(C(C)C)C34C(=O)O)O[C@H](C)[C@@H](OC)C1` (stereo not given in full) yielded an MIC [1] of 0.25 µg/mL (≈ 0.472 µM), an MIC [2] of 0.031 µg/mL (≈ 0.0585 µM) and an MIC [3] of 0.016 µg/mL (≈ 0.0302 µM). The MIC [4] was 0.25 µg/mL, the MIC [5] was 0.031 µg/mL (≈ 0.0585 µM) and the MIC [6] was 0.125 µg/mL (≈ 0.236 µM). The MIC [7] was over 16 µg/mL, the MIC [8] was 0.5 µg/mL and the MIC [9] was 0.25 µg/mL (≈ 0.472 µM). It also gave an MIC [10] of over 16 µg/mL and an MIC [11] of 0.031 µg/mL (≈ 0.0585 µM).

`CO[C@H]1CN(Cc2ccc3c(c2)OCO3)C[C@H](OCC23C[C@@H]4[C@H](C)CC[C@H]4C4(C=O)CC2C=C(C(C)C)C34C(=O)O)O[C@@H]1C` (stereo not given in full) was tested, and the MIC [1] was 0.5 µg/mL (≈ 0.82 µM), the MIC [2] was 0.031 µg/mL (≈ 0.0508 µM) and the MIC [3] was 0.016 µg/mL (≈ 0.0262 µM). For the same molecule, the MIC [4] was 0.5 µg/mL, the MIC [5] was 0.031 µg/mL (≈ 0.0508 µM) and the MIC [6] was 0.25 µg/mL (≈ 0.41 µM). For the same molecule, the MIC [7] was over 16 µg/mL, the MIC [8] was 1 µg/mL and the MIC [9] was 2 µg/mL (≈ 3.28 µM). The MIC [10] was over 16 µg/mL and the MIC [11] was 0.031 µg/mL (≈ 0.0508 µM).

For `CO[C@H]1CN(CC=C(C)C)C[C@H](OCC23C[C@@H]4[C@H](C)CC[C@H]4C4(C=O)CC2C=C(C(C)C)C34C(=O)O)O[C@@H]1C` (stereo not given in full), the MIC [1] was 16 µg/mL (≈ 29.4 µM), the MIC [2] was 0.25 µg/mL (≈ 0.46 µM) and the MIC [3] was 0.125 µg/mL (≈ 0.23 µM). It also gave an MIC [4] of 1 µg/mL, an MIC [5] of 0.5 µg/mL (≈ 0.92 µM) and an MIC [6] of 2 µg/mL (≈ 3.68 µM). For the same molecule, the MIC [7] was over 16 µg/mL, the MIC [8] was 2 µg/mL and the MIC [9] was over 16 µg/mL. The MIC [10] was over 16 µg/mL and the MIC [11] was 0.25 µg/mL (≈ 0.46 µM).

In the case of `CO[C@H]1CN(CC=C(Cl)Cl)C[C@H](OCC23C[C@@H]4[C@H](C)CC[C@H]4C4(C=O)CC2C=C(C(C)C)C34C(=O)O)O[C@@H]1C` (stereo not given in full), the MIC [1] is reported as 1 µg/mL (≈ 1.71 µM), the MIC [2] is reported as at most 0.031 µg/mL and the MIC [3] is reported as at most 0.031 µg/mL. The MIC [4] was 1 µg/mL, the MIC [5] was 0.063 µg/mL (≈ 0.108 µM) and the MIC [6] was 0.5 µg/mL (≈ 0.855 µM). It also gave an MIC [7] of over 16 µg/mL, an MIC [8] of 2 µg/mL and an MIC [9] of 8 µg/mL (≈ 13.7 µM). It also gave an MIC [10] of over 16 µg/mL and an MIC [11] of at most 0.031 µg/mL.

`CO[C@H]1CN(Cc2ccccc2)C[C@H](OCC23C[C@@H]4[C@H](C)CC[C@H]4C4(C=O)CC2C=C(C(C)C)C34C(=O)O)O[C@@H]1C` (stereo not given in full) gave an MIC [1] of 0.5 µg/mL (≈ 0.884 µM), an MIC [2] of at most 0.063 µg/mL and an MIC [3] of at most 0.063 µg/mL. It also gave an MIC [4] of 0.5 µg/mL, an MIC [5] of at most 0.063 µg/mL and an MIC [6] of 0.25 µg/mL (≈ 0.442 µM). For the same molecule, the MIC [7] was over 32 µg/mL, the MIC [8] was 1 µg/mL and the MIC [9] was 4 µg/mL (≈ 7.07 µM). It also gave an MIC [10] of over 32 µg/mL and an MIC [11] of 0.125 µg/mL (≈ 0.221 µM).

`COc1ccc(CN2C[C@H](OCC34C[C@@H]5[C@H](C)CC[C@H]5C5(C=O)CC3C=C(C(C)C)C45C(=O)O)O[C@H](C)[C@@H](OC)C2)cc1` (stereo not given in full) showed an MIC [1] of 0.25 µg/mL (≈ 0.42 µM), an MIC [2] of at most 0.063 µg/mL and an MIC [3] of at most 0.063 µg/mL. The MIC [4] was 0.5 µg/mL, the MIC [5] was at most 0.063 µg/mL and the MIC [6] was 0.25 µg/mL (≈ 0.42 µM). The MIC [7] was over 32 µg/mL, the MIC [8] was 1 µg/mL and the MIC [9] was 2 µg/mL (≈ 3.36 µM). The MIC [10] was over 32 µg/mL and the MIC [11] was at most 0.063 µg/mL.

In the case of `CO[C@H]1CN(Cc2ccc(SC)cc2)C[C@H](OCC23C[C@@H]4[C@H](C)CC[C@H]4C4(C=O)CC2C=C(C(C)C)C34C(=O)O)O[C@@H]1C` (stereo not given in full), the MIC [1] is reported as 2 µg/mL (≈ 3.27 µM), the MIC [2] is reported as 0.063 µg/mL (≈ 0.103 µM) and the MIC [3] is reported as at most 0.031 µg/mL. For the same molecule, the MIC [4] was 2 µg/mL, the MIC [5] was 0.125 µg/mL (≈ 0.204 µM) and the MIC [6] was 0.5 µg/mL (≈ 0.817 µM). For the same molecule, the MIC [7] was over 16 µg/mL, the MIC [8] was 4 µg/mL and the MIC [9] was over 16 µg/mL. It also gave an MIC [10] of over 16 µg/mL and an MIC [11] of 0.063 µg/mL (≈ 0.103 µM).

`CC(C)C1=CC2CC3(C=O)[C@@H]4CC[C@@H](C)[C@H]4CC2(CSC2CCCCC2)C13C(=O)O` (stereo not given in full) was tested, and the MIC [1] was 0.031 µg/mL (≈ 0.072 µM), the MIC [2] was 0.031 µg/mL (≈ 0.072 µM) and the MIC [3] was at most 0.016 µg/mL. The MIC [4] was 4 µg/mL, the MIC [5] was 0.125 µg/mL (≈ 0.29 µM) and the MIC [6] was 2 µg/mL (≈ 4.64 µM). For the same molecule, the MIC [7] was over 8 µg/mL, the MIC [8] was 8 µg/mL and the MIC [9] was over 8 µg/mL. The MIC [10] was over 8 µg/mL and the MIC [11] was 0.063 µg/mL (≈ 0.146 µM).

Molecule `C/C=C/C=C\C(=O)O[C@H]1[C@H](O)[C@H](OCC23C[C@@H]4[C@H](C)CC[C@H]4C4(C=O)CC2C=C(C(C)C)C34C(=O)O)O[C@H](C)[C@H]1OC` (stereo not given in full) has an MIC [1] of over 4 µg/mL, an MIC [2] of 0.5 µg/mL (≈ 0.852 µM) and an MIC [3] of 0.25 µg/mL (≈ 0.426 µM). The MIC [5] was 0.5 µg/mL (≈ 0.852 µM), the MIC [6] was 0.5 µg/mL (≈ 0.852 µM) and the MIC [7] was over 4 µg/mL. For the same molecule, the MIC [8] was 4 µg/mL, the MIC [9] was 0.25 µg/mL (≈ 0.426 µM) and the MIC [10] was over 4 µg/mL. It also gave an MIC [11] of 0.5 µg/mL (≈ 0.852 µM).

`CO[C@H]1CN(Cc2ccc(C)cc2)C[C@H](OCC23C[C@@H]4[C@H](C)CC[C@H]4C4(C=O)CC2C=C(C(C)C)C34C(=O)O)O[C@@H]1C` (stereo not given in full) gave an MIC [1] of 2 µg/mL (≈ 3.45 µM), an MIC [2] of 0.063 µg/mL (≈ 0.109 µM) and an MIC [3] of at most 0.031 µg/mL. The MIC [4] was 2 µg/mL, the MIC [5] was 0.125 µg/mL (≈ 0.216 µM) and the MIC [6] was 1 µg/mL (≈ 1.72 µM). For the same molecule, the MIC [7] was over 16 µg/mL, the MIC [8] was 8 µg/mL and the MIC [9] was over 16 µg/mL. The MIC [10] was over 16 µg/mL and the MIC [11] was 0.125 µg/mL (≈ 0.216 µM).

For `CO[C@H]1CN(Cc2ccc(C#N)cc2)C[C@H](OCC23C[C@@H]4[C@H](C)CC[C@H]4C4(C=O)CC2C=C(C(C)C)C34C(=O)O)O[C@@H]1C` (stereo not given in full), the MIC [1] was 2 µg/mL (≈ 3.39 µM), the MIC [2] was 0.063 µg/mL (≈ 0.107 µM) and the MIC [3] was at most 0.031 µg/mL. The MIC [4] was 1 µg/mL, the MIC [5] was 0.063 µg/mL (≈ 0.107 µM) and the MIC [6] was 0.5 µg/mL (≈ 0.846 µM). The MIC [7] was over 16 µg/mL, the MIC [8] was 2 µg/mL and the MIC [9] was 8 µg/mL (≈ 13.5 µM). For the same molecule, the MIC [10] was over 16 µg/mL and the MIC [11] was 0.063 µg/mL (≈ 0.107 µM).
